ChEMBL document CHEMBL4257443, “The discovery of a potent Nav1.3 inhibitor with good oral pharmacokinetics” (Medchemcomm, 2017)
Activity calls are given as the source filed them. The calls are words filed in the database; no cut-off is given here.

What was measured:
[1] = Lipophilicity, log D of the compound; assay type: physicochemical; settings: octanol/water
[2] = target: Sodium channel protein type 3 subunit alpha (Homo sapiens, UniProt Q9NY46); experiment: Inhibition of human NaV1.3 expressed in HEK cells by electrophysiological method; assay type: cell-based
[3] = tested on: Rattus norvegicus; experiment: Antipain activity in tibial nerve transection surgery model of rat assessed as reduction of heat evoked activity at 9 to 18 mg/kg administered as iv bolus dose measured every 15 mins for 30 mins; assay type: functional, organism-based
Procedure, shortened: (§1)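 Rats given tibial nerve transection 2 to 3 weeks before recording. Anaesthesia with isoflurane (5% in O2) in a stereotaxic frame, body temperature held at 37 °C, and laminectomy to expose spinal segments L4-5. After stable baseline responses, compound given as IV bolus; evoked activity assessed every 15 min for up to 30 min per dose. Randomised, blinded dosing. Dry blood spots taken for plasma exposure.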

[4] = tested on: Rattus norvegicus; experiment: Antipain activity in tibial nerve transection surgery model of rat assessed as reduction of noxious pinch evoked activity at 9 to 18 mg/kg administered as iv bolus dose measured every 15 mins for 30 mins; assay type: functional, organism-based; procedure, shortened: as §1
[5] = tested on: Rattus norvegicus; experiment: Antipain activity in tibial nerve transection surgery model of rat assessed as reduction of mechanical punctate stimuli evoked activity at 9 to 18 mg/kg administered as iv bolus dose measured every 15 mins for 30 mins; assay type: functional, organism-based; procedure, shortened: as §1
[6] = tested on: Rattus norvegicus; experiment: Antipain activity in tibial nerve transection surgery model of rat assessed as reduction of innocuous brush evoked activity at 9 to 18 mg/kg administered as iv bolus dose measured every 15 mins for 30 mins; assay type: functional, organism-based; procedure, shortened: as §1
[7] = target: Sodium channel protein type 9 subunit alpha (Homo sapiens, UniProt Q15858); experiment: Inhibition of human NaV1.7
[8] = Clearance in rat; assay type: ADME, organism-based; settings: in vivo
[9] = target: CYP3A4 (Homo sapiens, UniProt P08684); experiment: Inhibition of CYP3A4 (unknown origin) at 3 uM by high throughput assay relative to control; assay type: ADME
[10] = Dissociation constant, pKa of compound; assay type: physicochemical
[11] = Clearance in rat liver microsomes; assay type: ADME, microsome; settings: read-out: CLH
[12] = Clearance in cynomolgus monkey liver microsomes; assay type: ADME, Macaca fascicularis, microsome; settings: read-out: CLH
[13] = Oral bioavailability in rat; assay type: ADME, organism-based; settings: in vivo
[14] = Volume of distribution in rat; assay type: ADME, organism-based; settings: in vivo
[15] = Clearance in human liver microsomes; assay type: ADME, microsome; settings: read-out: CLH
[16] = tested on: MDR1; experiment: Efflux ratio of permeability across basolateral to apical over apical to basolateral side in RRCK cells expressing MDR1; assay type: ADME, cell-based, Canis lupus familiaris, MDCKII-LE; settings: dog, MDCK-MDR1
[17] = Clearance in dog liver microsomes; assay type: ADME, Canis lupus familiaris, microsome; settings: read-out: CLH
[18] = Elimination half life in rat; assay type: ADME, organism-based; settings: in vivo, read-out: beta t1/2 (converted)
[19] = target: Sodium channel protein type 10 subunit alpha (Homo sapiens, UniProt Q9Y5Y9); experiment: Inhibition of human NaV1.8
[20] = target: Sodium channel protein type 2 subunit alpha (Homo sapiens, UniProt Q99250); experiment: Inhibition of human NaV1.2
[21] = target: Voltage-gated inwardly rectifying potassium channel KCNH2 (Homo sapiens, UniProt Q12809); experiment: Inhibition of human ERG
[22] = target: Sodium channel protein type 1 subunit alpha (Homo sapiens, UniProt P35498); experiment: Inhibition of human NaV1.1
[23] = Aqueous solubility of compound; assay type: physicochemical; settings: buffer
[24] = Fraction unbound in rat plasma; assay type: ADME, cell-free
[25] = target: CYP2C9 (Homo sapiens, UniProt P11712); experiment: Inhibition of CYP2C9 (unknown origin) at 3 uM by high throughput assay relative to control; assay type: ADME
[26] = Protein binding in rat plasma by equilibrium dialysis method; assay type: ADME, cell-free; settings: read-out: PPB (converted)
Procedure, shortened: (§2)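 Plasma protein binding measured by equilibrium dialysis.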

[27] = Ratio of drug level in tibial nerve transection surgery model of rat treated with (2-(4-(3-chloro-4-(trifluoromethoxy)benzylcarbamoyl)-2-fluorophenylsulfonylimino)thiazol-3(2H)-yl)methyl dihydrogen phosphate at 3 to 10 mg/kg administered as iv bolus dose to IC50 for rat NaV1.3; assay type: ADME, organism-based; settings: in vivo
[28] = target: Sodium channel protein type 5 subunit alpha (Homo sapiens, UniProt Q14524); experiment: Inhibition of human NaV1.5
[29] = Protein binding in dog plasma; assay type: ADME, cell-free, Canis lupus familiaris; settings: read-out: PPB
[30] = tested on: Rattus norvegicus; experiment: Toxicity in rat assessed as decrease in core body temperature at 100 to 500 mg/kg, po; assay type: organism-based; settings: in vivo
[31] = tested on: Rattus norvegicus; experiment: Toxicity in rat assessed as increase in blood pressure at 100 to 500 mg/kg, po; assay type: organism-based; settings: in vivo
[32] = target: Sodium channel protein type 8 subunit alpha (Homo sapiens, UniProt Q9UQD0); experiment: Inhibition of human NaV1.6
[33] = tested on: Tibial nerve; experiment: Effect on ongoing nerve activity in rat skin-tibial nerve at 0.01 to 1 uM; assay type: functional, tissue-based
Procedure, shortened: (§3)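 Compound was applied to the isolated skin-tibial nerve preparation at 0.01, 0.03, 0.1, 0.3 and 1 µM. Heat-evoked afferent firing and ongoing nerve activity were recorded.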

[34] = Protein binding in human plasma by equilibrium dialysis method; assay type: ADME, cell-free; settings: read-out: PPB (converted); procedure, shortened: as §2
[35] = tested on: Rattus norvegicus; experiment: Toxicity in rat assessed as decrease in heart rate at 100 to 500 mg/kg, po; assay type: organism-based; settings: in vivo
[36] = tested on: Tibial nerve; experiment: Effect on heat evoked afferent firing in rat skin-tibial nerve at 0.01 to 1 uM; assay type: functional, tissue-based; procedure, shortened: as §3
[37] = Ratio of drug level in cynomolgus monkey treated with (2-(4-(3-chloro-4-(trifluoromethoxy)benzylcarbamoyl)-2-fluorophenylsulfonylimino)thiazol-3(2H)-yl)methyl dihydrogen phosphate at 30 mg/kg to IC50 for cynomolgus monkey NaV1.3; assay type: ADME, organism-based, Macaca fascicularis; settings: in vivo
[38] = Ratio of drug level in rat at 100 mg/kg, po to IC50 for rat NaV1.3; assay type: ADME, organism-based; settings: in vivo

Sodium channel protein type 3 subunit alpha, sequence (Q9NY46 whole entry): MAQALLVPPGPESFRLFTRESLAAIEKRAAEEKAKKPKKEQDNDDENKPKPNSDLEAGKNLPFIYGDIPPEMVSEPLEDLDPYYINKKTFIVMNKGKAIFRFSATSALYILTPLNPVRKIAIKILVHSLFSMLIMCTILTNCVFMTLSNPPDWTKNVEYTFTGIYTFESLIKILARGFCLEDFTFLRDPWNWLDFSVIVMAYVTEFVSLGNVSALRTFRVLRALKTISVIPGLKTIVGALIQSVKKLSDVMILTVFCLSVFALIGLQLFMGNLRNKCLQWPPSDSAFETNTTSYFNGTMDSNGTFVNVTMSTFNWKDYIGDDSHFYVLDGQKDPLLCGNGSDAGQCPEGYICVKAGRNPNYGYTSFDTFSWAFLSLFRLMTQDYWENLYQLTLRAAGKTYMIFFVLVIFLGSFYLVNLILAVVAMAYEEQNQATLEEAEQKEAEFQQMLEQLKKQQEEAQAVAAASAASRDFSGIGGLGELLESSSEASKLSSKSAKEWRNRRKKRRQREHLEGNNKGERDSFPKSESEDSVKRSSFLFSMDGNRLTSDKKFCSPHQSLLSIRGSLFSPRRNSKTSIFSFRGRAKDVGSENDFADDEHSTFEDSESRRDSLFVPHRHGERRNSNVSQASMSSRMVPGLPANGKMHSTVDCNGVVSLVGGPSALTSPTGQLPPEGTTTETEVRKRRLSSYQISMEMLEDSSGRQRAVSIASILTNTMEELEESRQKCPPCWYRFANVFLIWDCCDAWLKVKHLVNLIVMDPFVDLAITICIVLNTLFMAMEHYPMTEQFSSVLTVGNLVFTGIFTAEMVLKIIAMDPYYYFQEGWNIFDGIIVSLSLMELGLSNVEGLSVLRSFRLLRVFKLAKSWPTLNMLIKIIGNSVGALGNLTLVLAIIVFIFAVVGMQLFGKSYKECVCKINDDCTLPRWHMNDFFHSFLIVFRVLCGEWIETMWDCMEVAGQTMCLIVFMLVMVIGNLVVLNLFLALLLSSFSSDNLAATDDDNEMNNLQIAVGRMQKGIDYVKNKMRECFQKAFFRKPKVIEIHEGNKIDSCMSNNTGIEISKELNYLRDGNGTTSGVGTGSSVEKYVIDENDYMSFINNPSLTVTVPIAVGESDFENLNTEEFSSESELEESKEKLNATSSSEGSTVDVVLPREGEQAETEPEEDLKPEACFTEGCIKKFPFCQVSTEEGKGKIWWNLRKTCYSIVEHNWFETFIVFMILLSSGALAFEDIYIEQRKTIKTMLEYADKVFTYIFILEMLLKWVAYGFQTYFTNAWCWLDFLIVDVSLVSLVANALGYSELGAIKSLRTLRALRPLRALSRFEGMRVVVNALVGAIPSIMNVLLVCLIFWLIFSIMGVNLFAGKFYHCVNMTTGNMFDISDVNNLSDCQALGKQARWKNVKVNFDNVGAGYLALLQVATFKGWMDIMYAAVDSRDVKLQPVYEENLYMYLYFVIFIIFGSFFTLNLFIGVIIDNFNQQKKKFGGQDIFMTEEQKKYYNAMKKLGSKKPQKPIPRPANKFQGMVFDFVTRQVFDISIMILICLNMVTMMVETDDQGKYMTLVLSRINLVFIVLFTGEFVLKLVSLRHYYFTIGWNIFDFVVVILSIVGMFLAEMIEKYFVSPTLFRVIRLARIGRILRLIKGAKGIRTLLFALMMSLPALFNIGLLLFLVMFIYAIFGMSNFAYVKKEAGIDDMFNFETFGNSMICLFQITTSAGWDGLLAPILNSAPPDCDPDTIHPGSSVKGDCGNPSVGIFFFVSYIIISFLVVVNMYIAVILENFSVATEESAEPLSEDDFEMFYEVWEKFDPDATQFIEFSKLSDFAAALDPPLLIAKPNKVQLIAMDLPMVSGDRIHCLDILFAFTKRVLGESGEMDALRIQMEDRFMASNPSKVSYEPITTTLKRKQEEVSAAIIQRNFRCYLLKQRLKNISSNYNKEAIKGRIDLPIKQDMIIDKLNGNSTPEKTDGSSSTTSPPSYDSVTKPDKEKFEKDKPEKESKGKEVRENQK
CYP2C9, sequence (P11712 whole entry): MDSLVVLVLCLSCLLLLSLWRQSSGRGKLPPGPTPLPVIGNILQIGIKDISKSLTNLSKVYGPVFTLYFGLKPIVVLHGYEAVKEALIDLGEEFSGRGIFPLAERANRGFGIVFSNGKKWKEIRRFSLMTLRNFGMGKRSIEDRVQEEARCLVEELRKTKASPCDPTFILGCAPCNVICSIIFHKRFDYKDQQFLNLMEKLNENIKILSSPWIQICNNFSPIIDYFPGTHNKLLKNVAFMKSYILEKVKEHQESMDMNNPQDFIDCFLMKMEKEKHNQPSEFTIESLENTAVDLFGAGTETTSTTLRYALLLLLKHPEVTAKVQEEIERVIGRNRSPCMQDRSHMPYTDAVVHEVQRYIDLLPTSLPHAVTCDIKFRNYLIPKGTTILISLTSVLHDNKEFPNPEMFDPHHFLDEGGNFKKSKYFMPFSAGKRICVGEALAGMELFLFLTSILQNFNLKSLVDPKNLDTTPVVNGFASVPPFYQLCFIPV
Sodium channel protein type 10 subunit alpha, sequence (Q9Y5Y9 whole entry): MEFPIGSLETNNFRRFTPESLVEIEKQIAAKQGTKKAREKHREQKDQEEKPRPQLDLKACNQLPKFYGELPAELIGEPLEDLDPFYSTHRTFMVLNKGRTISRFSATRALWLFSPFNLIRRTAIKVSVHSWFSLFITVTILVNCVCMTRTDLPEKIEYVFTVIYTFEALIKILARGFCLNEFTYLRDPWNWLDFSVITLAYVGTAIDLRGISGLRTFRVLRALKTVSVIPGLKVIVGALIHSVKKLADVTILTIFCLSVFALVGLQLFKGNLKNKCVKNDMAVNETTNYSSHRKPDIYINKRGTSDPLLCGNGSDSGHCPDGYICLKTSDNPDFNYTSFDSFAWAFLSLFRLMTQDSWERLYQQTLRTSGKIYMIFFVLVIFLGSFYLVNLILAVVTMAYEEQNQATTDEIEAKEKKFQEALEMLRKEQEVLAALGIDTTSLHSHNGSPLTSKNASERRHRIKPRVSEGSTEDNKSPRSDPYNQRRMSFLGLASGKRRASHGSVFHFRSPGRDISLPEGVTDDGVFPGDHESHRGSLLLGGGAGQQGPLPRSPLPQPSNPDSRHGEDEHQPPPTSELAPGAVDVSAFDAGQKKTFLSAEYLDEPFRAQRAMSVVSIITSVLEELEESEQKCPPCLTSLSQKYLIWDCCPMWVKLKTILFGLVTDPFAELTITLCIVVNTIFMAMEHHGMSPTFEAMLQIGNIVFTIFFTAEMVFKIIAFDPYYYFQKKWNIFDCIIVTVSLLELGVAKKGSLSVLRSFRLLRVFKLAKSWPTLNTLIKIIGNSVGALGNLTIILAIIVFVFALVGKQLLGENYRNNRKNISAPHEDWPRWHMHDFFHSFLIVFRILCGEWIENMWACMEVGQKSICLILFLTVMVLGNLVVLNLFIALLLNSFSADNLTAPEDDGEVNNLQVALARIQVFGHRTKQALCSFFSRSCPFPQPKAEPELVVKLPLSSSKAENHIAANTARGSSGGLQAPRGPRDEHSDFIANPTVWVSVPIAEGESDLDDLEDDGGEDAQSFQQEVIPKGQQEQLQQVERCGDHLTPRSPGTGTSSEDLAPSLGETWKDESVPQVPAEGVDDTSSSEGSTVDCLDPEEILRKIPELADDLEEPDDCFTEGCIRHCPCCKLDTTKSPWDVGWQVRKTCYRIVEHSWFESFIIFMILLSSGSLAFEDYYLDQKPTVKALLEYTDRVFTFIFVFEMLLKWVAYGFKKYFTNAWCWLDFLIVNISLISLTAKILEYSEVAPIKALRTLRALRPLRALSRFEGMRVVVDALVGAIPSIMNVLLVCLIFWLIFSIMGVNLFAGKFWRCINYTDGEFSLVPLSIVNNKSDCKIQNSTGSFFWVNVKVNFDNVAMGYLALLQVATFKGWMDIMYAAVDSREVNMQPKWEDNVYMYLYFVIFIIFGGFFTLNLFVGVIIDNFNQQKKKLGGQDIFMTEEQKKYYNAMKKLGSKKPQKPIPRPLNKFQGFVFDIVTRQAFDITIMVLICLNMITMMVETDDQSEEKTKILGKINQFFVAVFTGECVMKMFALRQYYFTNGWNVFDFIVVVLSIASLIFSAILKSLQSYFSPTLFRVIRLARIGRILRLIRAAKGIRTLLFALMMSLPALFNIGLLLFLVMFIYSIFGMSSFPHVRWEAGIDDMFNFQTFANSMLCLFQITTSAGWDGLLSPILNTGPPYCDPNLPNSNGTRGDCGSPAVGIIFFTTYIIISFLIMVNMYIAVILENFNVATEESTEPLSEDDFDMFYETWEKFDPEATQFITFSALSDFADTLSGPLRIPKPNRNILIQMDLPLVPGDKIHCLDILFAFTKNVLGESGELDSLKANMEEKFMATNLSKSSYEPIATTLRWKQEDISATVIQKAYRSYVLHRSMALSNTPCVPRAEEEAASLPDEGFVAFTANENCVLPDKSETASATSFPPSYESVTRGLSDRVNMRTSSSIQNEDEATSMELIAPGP
CYP3A4, sequence (P08684 whole entry): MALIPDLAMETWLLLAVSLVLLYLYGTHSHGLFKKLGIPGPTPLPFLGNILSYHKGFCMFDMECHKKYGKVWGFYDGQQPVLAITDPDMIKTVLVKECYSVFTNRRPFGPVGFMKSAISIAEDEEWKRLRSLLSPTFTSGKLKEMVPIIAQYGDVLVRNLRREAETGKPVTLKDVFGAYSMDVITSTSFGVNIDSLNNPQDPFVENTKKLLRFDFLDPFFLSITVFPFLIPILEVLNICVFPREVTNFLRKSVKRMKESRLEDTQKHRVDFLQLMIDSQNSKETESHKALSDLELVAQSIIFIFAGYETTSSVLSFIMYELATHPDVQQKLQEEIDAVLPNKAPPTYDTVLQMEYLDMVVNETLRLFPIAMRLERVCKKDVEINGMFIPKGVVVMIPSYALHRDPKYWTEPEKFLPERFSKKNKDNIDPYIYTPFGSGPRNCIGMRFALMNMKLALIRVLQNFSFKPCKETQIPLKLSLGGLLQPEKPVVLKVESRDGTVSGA

Q: With `O=C(COc1ccc(F)cc1)N1CCc2cc(S(=O)(=O)Nc3nccs3)ccc21` as the compound, how does the logD [1] read?
A: 1.8

Q: And the IC50 [2]?
A: 2.51 µM

Q: Which logD [1] does the source give for `O=S(=O)(Nc1nccs1)c1ccc(S(=O)(=O)N2CC[C@H](Oc3c(Cl)cccc3Cl)C2)cc1F` here?
A: 2.6

Q: What about the IC50 [2] of the same compound?
A: 0.945 µM

Q: Which Activity [3] does the source give for `CC(C)C[C@H](CN)CC(=O)O` here?
A: Active

Q: And the Activity [4]?
A: Active

Q: What about the Activity [5] of the same compound?
A: Active

Q: What about the Activity [6] of the same compound?
A: Active

Q: With `O=S(=O)(Nc1nccs1)c1ccc(S(=O)(=O)N2CCCCC2c2cc(-c3ccccc3)[nH]n2)cc1F` (centres undefined) as the compound, how does the IC50 [2] read?
A: 1.83 µM

Q: Which logD [1] does the source give for `O=C(COc1ccc(F)cc1)N1CCc2cc(S(=O)(=O)Nc3ncns3)ccc21` here?
A: 0.4

Q: And the IC50 [2]?
A: 1.27 µM

Q: For `O=C(Cc1ccccc1)Nc1ccc(S(=O)(=O)Nc2nccs2)cc1`, which IC50 [2] is on record?
A: 3.79 µM

Q: Which IC50 [2] does the source give for `O=S(=O)(Nc1nccs1)c1ccc(S(=O)(=O)N2CCC[C@@H]2CNc2ncnc3[nH]ccc23)cc1F` here?
A: > 3 µM

Q: Which IC50 [7] does the source give for `O=S(=O)(Nc1ncns1)c1ccc(OCc2ccc(OC(F)(F)F)c(Cl)c2)cc1` here?
A: 5.1 µM

Q: And the clearance [8]?
A: 2 mL/min/kg

Q: What about the inhibition at 3 µM [9] of the same compound?
A: 75%

Q: What about the pKa [10] of the same compound?
A: 4.1

Q: And the microsomal CLint [11]?
A: < 14 µL/min/mg

Q: And the microsomal CLint [12]?
A: < 32 µL/min/mg

Q: And the bioavailability [13]?
A: 73%

Q: And the Vd [14]?
A: 1 L/kg

Q: And the microsomal CLint [15]?
A: 15 µL/min/mg

Q: And the efflux ratio [16]?
A: 1

Q: What about the microsomal CLint [17] of the same compound?
A: < 18 µL/min/mg

Q: What about the half-life [18] of the same compound?
A: 7 h

Q: And the IC50 [19]?
A: 15.1 µM

Q: What about the IC50 [20] of the same compound?
A: 2.76 µM

Q: And the IC50 [21]?
A: > 10 µM

Q: And the IC50 [22]?
A: 0.455 µM

Q: And the logD [1]?
A: 2.65

Q: And the solubility [23]?
A: 99 µM

Q: What about the fraction unbound [24] of the same compound?
A: 0.00024

Q: What about the IC50 [2] of the same compound?
A: 0.022 µM

Q: And the inhibition at 3 µM [25]?
A: 85%

Q: What does the source list for `O=C(NCc1ccc(OC(F)(F)F)c(Cl)c1)c1ccc(S(=O)(=O)Nc2nccs2)cc1`?
A: logD [1]: 3.1; IC50 [2]: 0.02 µM

Q: For `O=C(c1ccc(OC(F)(F)F)c(Cl)c1)N1CC(OCc2ccc(S(=O)(=O)Nc3ncns3)cc2)C1`, which logD [1] is on record?
A: 1.3

Q: What about the IC50 [2] of the same compound?
A: 0.237 µM

Q: With `O=S(=O)(Nc1nccs1)c1ccc(S(=O)(=O)N2CC(Oc3ccccc3)C2)cc1F` as the compound, how does the logD [1] read?
A: 1.4

Q: What about the IC50 [2] of the same compound?
A: 0.959 µM

Q: Which logD [1] does the source give for `CN(Cc1ccc(OC(F)(F)F)c(Cl)c1)C(=O)c1ccc(S(=O)(=O)Nc2ncns2)c(F)c1` here?
A: 1.3

Q: And the IC50 [2]?
A: 0.522 µM

Q: With `O=S(=O)(CCc1ccc(C(F)(F)F)cc1)c1ccc(S(=O)(=O)Nc2nccs2)cc1` as the compound, how does the IC50 [2] read?
A: 0.155 µM

Q: For `O=C(c1ccc(S(=O)(=O)Nc2ncns2)c(F)c1)N1CCC(c2noc(-c3ccccc3C(F)(F)F)n2)CC1`, which IC50 [2] is on record?
A: 1.95 µM

Q: Which IC50 [2] does the source give for `O=C(c1ccc(S(=O)(=O)Nc2ncns2)c(F)c1)N1CCC(c2ccnc(C(F)(F)F)n2)CC1` here?
A: 6.68 µM

Q: With `O=C(NCc1ccc(OC(F)(F)F)c(Cl)c1)c1ccc(S(=O)(=O)Nc2nccs2)c(F)c1` as the compound, how does the IC50 [7] read?
A: 0.289 µM

Q: What about the clearance [8] of the same compound?
A: 3.9 mL/min/kg

Q: What about the fraction unbound [26] of the same compound?
A: 0.002

Q: And the inhibition at 3 µM [9]?
A: 66%

Q: What about the pKa [10] of the same compound?
A: 6.4

Q: And the Ratio [27]?
A: <= 15

Q: What about the IC50 [28] of the same compound?
A: 15.8 µM

Q: What about the bioavailability [13] of the same compound?
A: 58%

Q: And the Vd [14]?
A: 1.1 L/kg

Q: What about the microsomal CLint [15] of the same compound?
A: < 8 µL/min/mg

Q: What about the efflux ratio [16] of the same compound?
A: 3.5

Q: What about the fraction unbound [29] of the same compound?
A: < 0.002

Q: And the Activity [30]?
A: Toxic

Q: What about the Activity [31] of the same compound?
A: Toxic

Q: And the IC50 [32]?
A: 1.05 µM

Q: And the IC50 [19]?
A: 12.4 µM

Q: What about the IC50 [20] of the same compound?
A: 0.429 µM

Q: What about the IC50 [21] of the same compound?
A: 17.7 µM

Q: And the IC50 [22]?
A: 0.02 µM

Q: And the Activity [33]?
A: inactive

Q: What about the fraction unbound [34] of the same compound?
A: 0.002

Q: And the logD [1]?
A: 3.3

Q: What about the Activity [35] of the same compound?
A: Toxic

Q: And the Activity [36]?
A: inactive

Q: And the Ratio [37]?
A: 62

Q: And the solubility [23]?
A: 12 µg/mL

Q: And the Ratio [38]?
A: 12

Q: And the IC50 [2]?
A: 0.011 µM

Q: What about the inhibition at 3 µM [25] of the same compound?
A: 66%
